Measured values of several laboratories.
Organism: Hepatitis C virus
Read-out: viral replication
Mode: inhibitor

C[C@H](NC(=O)OCc1ccccc1)C(=O)Nc1ccc(C2S/C(=N\c3cccc(F)c3)N(Cc3ccco3)C2=O)cc1 (stereo partly drawn) — EC50 (Huh-7; GETYPE1B; replicon): 570 nM
C=C1CC[C@H](O)C/C1=C/C=C1\CCC[C@]2(C)[C@@H]([C@H](C)/C=C/[C@H](C)C(C)C)CC[C@@H]12 — EC50 (luciferase; BM4-5; GETYPE1B; 72 h; replicon): 12800 nM
O=c1oc2c(O)c(O)cc3c(=O)oc4c(O)c(O)cc1c4c23 — EC50 (Huh-7; GETYPE2A; 48 h; replicon): ~60000 nM
C=C1/C(=C\C=C2/CCC[C@]3(C)[C@@H]([C@H](C)CCCC(C)(C)O)CC[C@@H]23)C[C@@H](O)C[C@@H]1O — EC50 (luciferase; GETYPE2A; 72 h; replicon): 5430 nM
O=C1OC[C@H]2OC(O)[C@H](O)[C@@H](O)[C@@H]2OC(=O)c2cc(O)c(O)c(O)c2-c2c(O)c(O)c3oc(=O)c4c(c(O)c(O)c5oc(=O)c2c3c54)-c2c1cc(O)c(O)c2O (mixture of isomers) — EC50 (Huh-7; GETYPE2A; 48 h; replicon): > 150000 nM
CCC(=O)Nc1cc(C(=O)Nc2ccc(CN3CCN(C)CC3)c(C(F)(F)F)c2)ccc1OC — EC50 (qPCR; Huh7.5; GETYPE2A; 72 h): < 1500 nM
CC(C)(CO)C(=O)SCCOP(=O)(NCc1ccccc1)OC[C@H]1O[C@@H](n2cnc3c(=O)[nH]c(N)nc32)[C@](C)(O)[C@@H]1O (mixture of isomers) — EC50 (Huh-7; GETYPE1; replicon): 300 nM
COC(=O)N[C@H](C(=O)N1CCC[C@H]1c1ncc(-c2ccc(-c3ccc(-c4cnc([C@@H]5CCCN5C(=O)[C@@H](NC(=O)OC)C(C)C)[nH]4)cc3)cc2)[nH]1)C(C)C — EC50 (GETYPE2A; replicon): 0.103 nM
CCC(CC)COC(=O)[C@H](C)N[P@](=O)(OC[C@H]1O[C@@](C#N)(c2ccc3c(N)ncnn23)[C@H](O)[C@@H]1O)Oc1ccccc1 — EC50 (Huh7.5; GETYPE3 GETYPE3A; replicon): 190 nM
CC(C)(C)OC(=O)N[C@H]1CCCCC/C=C\[C@@H]2C[C@@]2(C(=O)NS(=O)(=O)C2CC2)NC(=O)[C@@H]2C[C@@H](OC(=O)N3Cc4cccc(F)c4C3)CN2C1=O — EC50 (Huh-7; GETYPE1A GETYPE1B; 96 h; replicon): 0.57 nM
COc1nc(N)nc2c1ncn2[C@@H]1O[C@H](COP(=O)(N[C@@H](C)C(=O)OCC(C)(C)C)Oc2cccc3ccccc23)[C@@H](O)[C@@]1(C)O (stereo partly drawn) — EC50 (GETYPE1A; 96 h; replicon): 1.4 nM
CN1CCN(C(c2ccccc2)c2ccc(Cl)cc2)CC1 (racemic) — EC50 (Huh-7.5.1; GETYPE2A; 48 h; replicon): 44 nM
